Activity calls are given as the source filed them. The calls are words filed in the database; no cut-off is given here.
Assays:
[1] = test system: Rattus norvegicus; assay: ED2(natriuretic potency) is the oral dose(mg/kg) required to produce an excretion of 2 milliequivalents of Na+per kilogram during 0-4 hr in female rats (Highest dose tested was 100 mg/kg); type: functional
Outline: (§1)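 Female Sprague-Dawley rats, 175-225 g, on sucrose and water for 18 h, given 5 mg DOCA sc 2 h before dosing. Compound in 0.2% methylcellulose given by gavage at 2 mL/kg, then a 30 mL/kg load of 0.34% NaCl/0.69% KCl. Individual metabolism cages, urine collected 0-4 h for Na+, K+, Cl-. Two-stage two-dose screen at 2 rats/dose, then at least four doses at 4 rats/dose. ED2 taken from regression of Na+ excretion against log dose.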

[2] = test system: Mus musculus; assay: ED6 (natriuretic potency) is the oral dose(mg/kg) required to produce an excretion of 6 milliequivalents of Na+per kilogram during 0-4 hr in male mice (Highest dose tested was 50 mg/kg); Inactive; type: functional, organism-based; set-up: dose 50 mg/kg
Outline: (§2)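 Male mice, 16-30 g, fed ad libitum beforehand. Compound in 0.2% hydroxypropylmethylcellulose given po at 10 mL/kg, then 0.9% saline po at 3% of body weight. Five mice pooled per metabolism cage, four cages per dose. Combined urine collected 0-4 h and assayed for Na+, K+, Cl-, uric acid as mequiv/kg per cage. ED6 from regression of Na+ against log dose.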

[3] = test system: Canis familiaris; assay: ED5(natriuretic potency) is the oral dose(mg/kg) required to produce an excretion of 5 milliequivalents of Na+per kilogram during 0-6 hr in female dogs (Highest dose tested was 30 mg/kg); Inactive; type: functional, organism-based; set-up: dose 30 mg/kg; details: Canis lupus familiaris
Outline: (§3)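 Female dogs, conscious, one oral dose per dog per experiment. Urine collected and centrifuged; venous plasma drawn at each collection time. Samples assayed for Na+, K+, Cl-, urate and glucose by standard methods. Cumulative Na+ output expressed as mequiv/kg over 6 h, at least two dogs/dose. ED5 read from regression of Na+ excretion against log dose.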

[4] = test system: Mus musculus; assay: ED6 (natriuretic potency) is the oral dose(mg/kg) required to produce an excretion of 6 milliequivalents of Na+per kilogram during 0-4 hr in male mice (Highest dose tested was 50 mg/kg); type: functional; outline: as §2
[5] = urate excreted in 4 Cebus monkey''s during 0-6 hr; type: ADME; details: in vivo
Outline: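 Male and female Cebus monkeys, 4-6 per group, fasted for 6 h after dosing, water ad libitum. 20 mg/kg in 0.2% hydroxypropylmethylcellulose at 1.0 mL/kg by nasogastric tube, then water load of 5% body weight. Urine collected in metabolism pans at 2, 6 and 24 h and assayed for uric acid. Urate in mg/kg over 0-6 h, mean ± SEM.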

[6] = test system: Canis familiaris; assay: Na+ excretion mequiv/kg in 6 conscious female dogs administered perorally during 0-6 hr; type: ADME, organism-based, Canis lupus familiaris; details: dog, in vivo, po
Outline: (§4)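 Conscious female dogs dosed at 3 mg/kg po, except one reference at 10 mg/kg, one dose per dog. Urine collected to 6 h and centrifuged; heparinized venous plasma taken at each collection. Na+ and urate measured by standard methods, mean ± SEM over 0-6 h. Compared with vehicle by ANOVA/Duncan's test or unpaired t test.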

[7] = test system: Mus musculus; assay: Na+ excretion mequiv/kg in saline-loaded mice administered at a dose 50 […] perorally; type: ADME, organism-based; details: in vivo, po
Outline: (§5)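 Saline-loaded male mice, 16-30 g. Compound po in 0.2% hydroxypropylmethylcellulose at 10 mL/kg, vehicle alone for controls, followed by 0.9% saline po at 3% of body weight. Doses were 0.3-250 mg/kg po. Five mice per metabolism cage, four cages per dose, pooled urine collected for 4 h. Na+ reported as mean ± SEM mequiv/kg; ANOVA with Duncan's test or unpaired t test against control.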

[8] = organism: Canis familiaris; assay: urate excreted in 6 female dogs during 0-6 hr; type: ADME, organism-based, Canis lupus familiaris; details: dog, in vivo; outline: as §4
[9] = test system: Mus musculus; assay: Na+ excretion mequiv/kg in saline-loaded mice administered at a dose 10 […] perorally; type: ADME, organism-based; details: in vivo, po; outline: as §5
[10] = test system: Mus musculus; assay: Na+ excretion mequiv/kg in saline-loaded mice administered at a dose 250 […] perorally; type: ADME, organism-based; details: in vivo, po; outline: as §5
[11] = test system: Canis familiaris; assay: ED5(natriuretic potency) is the oral dose(mg/kg) required to produce an excretion of 5 milliequivalents of Na+per kilogram during 0-6 hr in female dogs (Highest dose tested was 30 mg/kg); type: functional, Canis lupus familiaris; outline: as §3
[12] = test system: Rattus norvegicus; assay: ED2(natriuretic potency) is the oral dose(mg/kg) required to produce an excretion of 2 milliequivalents of Na+per kilogram during 0-4 hr in female rats (Highest dose tested was 100 mg/kg); Inactive; type: functional, organism-based; set-up: dose 100 mg/kg; outline: as §1

SMILES | ED2 [1] | ED6 [2] | ED6 [4] | other results
O=C(O)C1Cc2cc3c(-c4ccccc4Cl)noc3c(Cl)c2O1 (stereo not drawn) | 22.5 mg/kg | inactive |  | 
CCc1noc2c(Cl)c3c(cc12)CC(C(=O)O)O3 (stereo not drawn) | 3.8 mg/kg |  | 6.8 mg/kg | ED5 [3]: inactive
O=C(O)C1Cc2cc3c(-c4cccs4)noc3c(Cl)c2O1 (stereo not drawn) | >100 mg/kg | inactive |  | 
O=C(O)COc1ccc(C(=O)c2cccs2)c(Cl)c1Cl |  |  |  | Excretion [5]: 11.81 mg/kg; Na+ excretion [6]: 1.54 m equiv kg-1; Na+ excretion [7]: 6.3 m equiv kg-1; Excretion [8]: 0.8 mg/kg; Na+ excretion [9]: 3.7 m equiv kg-1; Na+ excretion [10]: 7.7 m equiv kg-1
O=C(O)C1Cc2cc3c(-c4ccccc4)noc3c(Cl)c2O1 (stereo not drawn) | 27.3 mg/kg |  | 55 mg/kg | ED5 [11]: 13.5 mg/kg
O=C(O)C1Cc2cc3c(-c4ccc(F)cc4)noc3c(Cl)c2O1 (stereo not drawn) | 7.3 mg/kg |  | 66 mg/kg | 
COc1c2c(cc3c(-c4ccccc4F)noc13)CC(C(=O)O)O2 (stereo not drawn) | 210 mg/kg | inactive |  | 
O=C(O)C1Cc2cc3c(-c4ccccc4F)noc3cc2O1 (stereo not drawn) |  |  | 100 mg/kg | ED2 [12]: inactive
Cc1c2c(cc3c(-c4ccccc4F)noc13)CC(C(=O)O)O2 (stereo not drawn) | >100 mg/kg |  | 7.25 mg/kg | ED5 [11]: 0.79 mg/kg
Cc1ccccc1-c1noc2c(Cl)c3c(cc12)CC(C(=O)O)O3 (stereo not drawn) | 14.3 mg/kg |  | 8.4 mg/kg | 
NC(=O)C1Cc2cc3c(-c4ccccc4F)noc3c(Cl)c2O1 (stereo not drawn) |  |  | 39 mg/kg | ED2 [12]: inactive
O=C(O)C1Cc2cc3c(-c4cccc(F)c4)noc3c(Cl)c2O1 (stereo not drawn) | 63 mg/kg | inactive |  | 
Cc1noc2c(Cl)c3c(cc12)CC(C(=O)O)O3 (stereo not drawn) | 40 mg/kg | inactive |  | 
